Test results: ChEMBL document CHEMBL3091412, “Discovery of an irreversible HCV NS5B polymerase inhibitor” (Bioorg Med Chem Lett, 2013)
Each block holds one compound with its values, some of them ahead of it.

Assays:
[1] = Irreversible inhibition of HCV1b NS5B delta21 polymerase by radiolabeled nucleotide incorporation assay; parameters: species or system Hepatitis C virus subtype 1b
[2] = tested on: Hepatitis C virus; assay: Antiviral activity against HCV Con1 in eplicon cells after 3 days by RT-PCR analysis; type: functional, organism-based, Hepacivirus hominis; details: isolate Con1, 72 h
Outline: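 HCV 1b-Con1 replicon cells seeded at 5000 cells/well one day before treatment; inhibitor in DMSO added as 10 serial twofold dilutions in duplicate (final 0.5% DMSO, 5% FBS). Harvested 3 days post dosing; replicon RNA quantified by real-time RT-PCR (Taqman), GAPDH RNA as endogenous control; EC50 calculated.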

[3] = AUC in fed cynomolgus monkey at 10 mg/kg, po; type: ADME, organism-based, Macaca fascicularis; parameters: dose 10 mg/kg, route oral; details: plasma
Outline: (§1)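 Given orally as crystalline sodium salt to fed male Sprague Dawley rats (30–500 mg/kg) or fed male Cynomolgus monkeys (10–100 mg/kg) to assess dose exposure; plasma AUC and Cmax determined.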

[4] = Cmax in fed cynomolgus monkey at 10 mg/kg, po; type: ADME, organism-based, Macaca fascicularis; parameters: dose 10 mg/kg, route oral; details: in vivo; outline: as §1
[5] = tested on: Cynomolgus monkey; assay: Drug metabolism in cynomolgus monkey assessed as sulfate conjugate formation administered as single oral dose; type: ADME, organism-based, Macaca fascicularis; details: in vivo
Outline: (§2)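 Radiolabeled [3H] compound given as single oral dose to monkey; bile and urine excretion and metabolites profiled, including parent fraction in bile and glutathione or sulfate conjugates.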

[6] = AUC in fed Sprague-Dawley rat at 500 mg/kg, po; type: ADME, organism-based; parameters: dose 500 mg/kg, route oral; details: plasma; outline: as §1
[7] = target: hERG (KCNH2) (Homo sapiens, UniProt Q12809); assay: Inhibition of human ERG at 2 uM by voltage clamp assay
hERG (KCNH2), sequence (Q12809 whole entry): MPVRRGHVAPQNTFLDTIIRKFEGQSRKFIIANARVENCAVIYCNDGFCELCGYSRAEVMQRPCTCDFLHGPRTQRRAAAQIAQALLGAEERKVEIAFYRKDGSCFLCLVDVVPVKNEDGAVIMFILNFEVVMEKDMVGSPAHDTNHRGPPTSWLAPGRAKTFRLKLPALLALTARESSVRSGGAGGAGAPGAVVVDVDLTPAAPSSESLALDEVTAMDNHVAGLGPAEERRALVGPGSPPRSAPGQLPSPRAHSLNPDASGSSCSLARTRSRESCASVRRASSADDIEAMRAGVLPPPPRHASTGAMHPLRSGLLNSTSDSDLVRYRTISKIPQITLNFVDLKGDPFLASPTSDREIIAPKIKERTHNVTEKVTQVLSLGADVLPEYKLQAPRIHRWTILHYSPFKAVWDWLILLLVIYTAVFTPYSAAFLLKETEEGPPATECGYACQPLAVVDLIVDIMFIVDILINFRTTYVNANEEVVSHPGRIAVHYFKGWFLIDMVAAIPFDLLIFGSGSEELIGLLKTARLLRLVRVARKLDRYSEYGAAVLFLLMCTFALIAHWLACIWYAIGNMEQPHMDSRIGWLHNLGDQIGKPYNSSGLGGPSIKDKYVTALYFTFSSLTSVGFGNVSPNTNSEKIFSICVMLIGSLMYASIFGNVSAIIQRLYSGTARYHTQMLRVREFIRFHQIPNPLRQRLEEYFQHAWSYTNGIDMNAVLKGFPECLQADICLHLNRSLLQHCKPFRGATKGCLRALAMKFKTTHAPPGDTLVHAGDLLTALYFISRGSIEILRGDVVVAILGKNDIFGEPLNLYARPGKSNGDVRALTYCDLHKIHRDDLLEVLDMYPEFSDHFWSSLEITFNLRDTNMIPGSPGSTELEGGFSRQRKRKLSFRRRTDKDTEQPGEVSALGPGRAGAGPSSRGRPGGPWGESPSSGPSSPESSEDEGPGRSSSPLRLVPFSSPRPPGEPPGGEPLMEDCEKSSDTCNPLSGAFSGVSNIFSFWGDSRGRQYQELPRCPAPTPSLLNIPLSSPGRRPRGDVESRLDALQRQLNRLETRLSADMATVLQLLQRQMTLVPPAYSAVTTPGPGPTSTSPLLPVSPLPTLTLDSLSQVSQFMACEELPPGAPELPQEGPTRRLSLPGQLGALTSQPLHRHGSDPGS

[8] = AUC in fed Sprague-Dawley rat at 100 mg/kg, po; type: ADME, organism-based; parameters: dose 100 mg/kg, route oral; details: plasma; outline: as §1
[9] = target: T1, Cytochrome P450 3A4 (Homo sapiens, UniProt P08684); assay: Inhibition of CYP3A4 in human liver microsomes measured after compound pre-incubation; type: ADME
T1 sequence (P08684 whole entry): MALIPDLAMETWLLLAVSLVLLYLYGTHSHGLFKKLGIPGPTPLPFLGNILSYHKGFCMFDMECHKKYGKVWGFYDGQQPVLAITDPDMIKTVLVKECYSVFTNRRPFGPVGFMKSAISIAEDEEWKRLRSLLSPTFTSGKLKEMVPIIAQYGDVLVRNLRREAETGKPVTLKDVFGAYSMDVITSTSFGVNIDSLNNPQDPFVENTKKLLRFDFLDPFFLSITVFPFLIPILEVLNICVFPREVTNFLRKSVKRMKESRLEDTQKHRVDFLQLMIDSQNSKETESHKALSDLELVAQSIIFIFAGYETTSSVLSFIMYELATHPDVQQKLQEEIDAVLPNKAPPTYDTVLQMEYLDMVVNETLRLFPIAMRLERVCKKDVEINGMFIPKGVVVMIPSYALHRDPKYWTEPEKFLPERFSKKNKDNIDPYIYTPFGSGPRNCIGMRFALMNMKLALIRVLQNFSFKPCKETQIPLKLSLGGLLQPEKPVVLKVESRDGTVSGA
Outline: (§3)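 Human liver microsomes; CYP inhibition measured with compound added concurrently or after pre-incubation; concentration inhibiting 50% of enzyme activity determined.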

[10] = target: T2, Cytochrome P450 1A2 (Homo sapiens, UniProt P05177); assay: Inhibition of CYP1A2 in human liver microsomes measured after compound pre-incubation; type: ADME; outline: as §3
T2 sequence (P05177 whole entry): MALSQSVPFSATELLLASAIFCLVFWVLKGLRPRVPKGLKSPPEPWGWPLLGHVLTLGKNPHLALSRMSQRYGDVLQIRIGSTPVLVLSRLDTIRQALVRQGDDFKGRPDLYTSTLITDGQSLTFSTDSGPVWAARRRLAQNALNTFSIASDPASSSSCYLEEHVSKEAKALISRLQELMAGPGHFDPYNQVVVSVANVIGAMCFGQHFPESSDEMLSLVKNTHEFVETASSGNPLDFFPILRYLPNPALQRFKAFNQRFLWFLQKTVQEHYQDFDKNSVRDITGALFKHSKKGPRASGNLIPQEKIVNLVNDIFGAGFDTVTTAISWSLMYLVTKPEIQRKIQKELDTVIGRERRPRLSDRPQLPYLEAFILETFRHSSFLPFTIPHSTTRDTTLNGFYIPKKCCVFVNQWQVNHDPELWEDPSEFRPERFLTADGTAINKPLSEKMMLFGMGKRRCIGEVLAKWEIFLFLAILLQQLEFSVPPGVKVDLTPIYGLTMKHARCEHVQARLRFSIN

[11] = Cmax in fed cynomolgus monkey at 100 mg/kg, po; type: ADME, organism-based, Macaca fascicularis; parameters: dose 100 mg/kg, route oral; details: in vivo; outline: as §1
[12] = tested on: Salmonella typhimurium; assay: Induction of mutagenicity in Salmonella Typhimurium TA 102 by mini-Ames assay; type: toxicity, organism-based; details: salmonella enterica subsp. enterica serovar typhimurium
Outline: (§4)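 Mini-Ames mutagenicity test against Salmonella strains TA 97a, TA 100 and TA 102.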

[13] = tested on: Cynomolgus monkey; assay: Drug metabolism in cynomolgus monkey assessed as glutathione conjugate formation administered as single oral dose; type: ADME, organism-based, Macaca fascicularis; details: in vivo; outline: as §2
[14] = AUC in fed Sprague-Dawley rat at 30 mg/kg, po; type: ADME, organism-based; parameters: dose 30 mg/kg, route oral; details: plasma; outline: as §1
[15] = tested on: Salmonella typhimurium; assay: Induction of mutagenicity in Salmonella Typhimurium TA 97a by mini-Ames assay; type: toxicity, organism-based; details: salmonella enterica subsp. enterica serovar typhimurium; outline: as §4
[16] = AUC in fed Sprague-Dawley rat at 250 mg/kg, po; type: ADME, organism-based; parameters: dose 250 mg/kg, route oral; details: plasma; outline: as §1
[17] = Cmax in fed Sprague-Dawley rat at 100 mg/kg, po; type: ADME, organism-based; parameters: dose 100 mg/kg, route oral; details: in vivo; outline: as §1
[18] = target: T3, Cytochrome P450 2C8 (Homo sapiens, UniProt P10632); assay: Inhibition of CYP2C8 in human liver microsomes measured after concurrent incubation; type: ADME; outline: as §3
T3 sequence (P10632 whole entry): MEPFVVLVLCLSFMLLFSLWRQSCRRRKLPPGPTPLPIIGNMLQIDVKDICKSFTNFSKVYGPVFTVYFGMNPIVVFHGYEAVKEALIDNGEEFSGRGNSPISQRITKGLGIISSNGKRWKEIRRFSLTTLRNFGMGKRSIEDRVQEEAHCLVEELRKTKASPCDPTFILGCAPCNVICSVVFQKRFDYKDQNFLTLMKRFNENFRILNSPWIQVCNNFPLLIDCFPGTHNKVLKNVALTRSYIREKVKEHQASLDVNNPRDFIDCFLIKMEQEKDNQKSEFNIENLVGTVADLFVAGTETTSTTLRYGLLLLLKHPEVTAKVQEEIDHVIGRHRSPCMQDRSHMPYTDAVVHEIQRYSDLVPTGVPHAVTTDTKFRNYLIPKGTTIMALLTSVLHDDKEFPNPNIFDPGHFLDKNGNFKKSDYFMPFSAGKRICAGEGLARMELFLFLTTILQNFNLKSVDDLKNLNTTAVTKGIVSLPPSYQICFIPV

[19] = target: T4, Cytochrome P450 2C19 (Homo sapiens, UniProt P33261); assay: Inhibition of […] in human liver microsomes measured after concurrent incubation; type: ADME
T4 sequence (P33261 whole entry): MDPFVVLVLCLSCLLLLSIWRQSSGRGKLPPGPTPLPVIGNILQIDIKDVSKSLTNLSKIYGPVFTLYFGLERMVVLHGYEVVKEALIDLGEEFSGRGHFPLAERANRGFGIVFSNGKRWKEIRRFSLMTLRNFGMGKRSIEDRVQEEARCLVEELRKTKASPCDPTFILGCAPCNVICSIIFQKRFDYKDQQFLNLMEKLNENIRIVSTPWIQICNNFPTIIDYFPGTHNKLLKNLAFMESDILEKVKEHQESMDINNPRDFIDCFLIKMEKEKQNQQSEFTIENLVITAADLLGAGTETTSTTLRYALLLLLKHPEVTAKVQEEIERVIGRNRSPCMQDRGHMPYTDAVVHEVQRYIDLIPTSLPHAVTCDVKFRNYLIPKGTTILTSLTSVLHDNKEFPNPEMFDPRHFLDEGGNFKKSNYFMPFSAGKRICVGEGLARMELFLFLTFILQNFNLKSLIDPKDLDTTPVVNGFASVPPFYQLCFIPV

[20] = tested on: Rattus norvegicus; assay: Toxicity in rat assessed as mortality at 250 to 2000 mg/kg measured up to 1 day; type: organism-based; parameters: dose 250-2000 mg/kg; details: in vivo, 24 h
Outline: (§5)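 Single-dose rat toxicity study with dose groups of 250, 500, 1000 and 2000 mg/kg. Animals were monitored for clinical signs of toxicity, including stool appearance, and for mortality.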

[21] = Cmax in fed Sprague-Dawley rat at 250 mg/kg, po; type: ADME, organism-based; parameters: dose 250 mg/kg, route oral; details: in vivo; outline: as §1
[22] = AUC in fed cynomolgus monkey at 30 mg/kg, po; type: ADME, organism-based, Macaca fascicularis; parameters: dose 30 mg/kg, route oral; details: plasma; outline: as §1
[23] = AUC in fed cynomolgus monkey at 100 mg/kg, po; type: ADME, organism-based, Macaca fascicularis; parameters: dose 100 mg/kg, route oral; details: plasma; outline: as §1
[24] = tested on: Rattus norvegicus; assay: Toxicity in rat assessed as soft and mucoid stool at 1000 to 2000 mg/kg measured up to 1 day; type: organism-based; parameters: dose 1000-2000 mg/kg; details: in vivo, 24 h; outline: as §5
[25] = tested on: Rattus norvegicus; assay: Toxicity in rat at 10 to 500 mg/kg measured up to 2 weeks; type: organism-based; parameters: dose 10-500 mg/kg; details: in vivo, 336 h
[26] = Cmax in fed Sprague-Dawley rat at 500 mg/kg, po; type: ADME, organism-based; parameters: dose 500 mg/kg, route oral; details: in vivo; outline: as §1
[27] = Cmax in fed cynomolgus monkey at 30 mg/kg, po; type: ADME, organism-based, Macaca fascicularis; parameters: dose 30 mg/kg, route oral; details: in vivo; outline: as §1
[28] = target: T5, Cytochrome P450 2D4 (Rattus norvegicus, UniProt Q64680); assay: Inhibition of rat CYP2D4 measured after concurrent incubation; type: ADME
T5 sequence (Q64680 whole entry): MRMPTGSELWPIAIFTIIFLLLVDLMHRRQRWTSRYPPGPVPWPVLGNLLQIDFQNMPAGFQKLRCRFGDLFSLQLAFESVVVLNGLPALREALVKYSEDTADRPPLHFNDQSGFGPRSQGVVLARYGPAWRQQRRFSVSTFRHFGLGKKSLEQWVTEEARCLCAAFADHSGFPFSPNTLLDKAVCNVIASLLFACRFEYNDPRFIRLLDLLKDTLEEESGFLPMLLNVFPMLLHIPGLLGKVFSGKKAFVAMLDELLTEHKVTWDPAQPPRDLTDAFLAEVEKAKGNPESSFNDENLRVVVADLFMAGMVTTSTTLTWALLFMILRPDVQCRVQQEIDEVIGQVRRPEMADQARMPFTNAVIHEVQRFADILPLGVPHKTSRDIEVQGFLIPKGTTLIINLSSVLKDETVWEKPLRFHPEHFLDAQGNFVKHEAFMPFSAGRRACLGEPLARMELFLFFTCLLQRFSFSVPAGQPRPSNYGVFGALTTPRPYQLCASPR

[29] = target: T5, Cytochrome P450 2D4; assay: Inhibition of rat CYP2D4 measured after compound pre-incubation; type: ADME
[30] = target: T4, Cytochrome P450 2C19; assay: Inhibition of […] in human liver microsomes measured after compound pre-incubation; type: ADME
[31] = target: T1, Cytochrome P450 3A4; assay: Inhibition of CYP3A4 in human liver microsomes measured after concurrent incubation; type: ADME; outline: as §3
[32] = target: T2, Cytochrome P450 1A2; assay: Inhibition of CYP1A2 in human liver microsomes measured after concurrent incubation; type: ADME; outline: as §3
[33] = tested on: Salmonella typhimurium; assay: Induction of mutagenicity in Salmonella Typhimurium TA 100 by mini-Ames assay; type: toxicity, organism-based; details: salmonella enterica subsp. enterica serovar typhimurium; outline: as §4
[34] = target: T6, Cytochrome P450 2C9 (Homo sapiens, UniProt P11712); assay: Inhibition of CYP2C9 in human liver microsomes measured after compound pre-incubation; type: ADME; outline: as §3
T6 sequence (P11712 whole entry): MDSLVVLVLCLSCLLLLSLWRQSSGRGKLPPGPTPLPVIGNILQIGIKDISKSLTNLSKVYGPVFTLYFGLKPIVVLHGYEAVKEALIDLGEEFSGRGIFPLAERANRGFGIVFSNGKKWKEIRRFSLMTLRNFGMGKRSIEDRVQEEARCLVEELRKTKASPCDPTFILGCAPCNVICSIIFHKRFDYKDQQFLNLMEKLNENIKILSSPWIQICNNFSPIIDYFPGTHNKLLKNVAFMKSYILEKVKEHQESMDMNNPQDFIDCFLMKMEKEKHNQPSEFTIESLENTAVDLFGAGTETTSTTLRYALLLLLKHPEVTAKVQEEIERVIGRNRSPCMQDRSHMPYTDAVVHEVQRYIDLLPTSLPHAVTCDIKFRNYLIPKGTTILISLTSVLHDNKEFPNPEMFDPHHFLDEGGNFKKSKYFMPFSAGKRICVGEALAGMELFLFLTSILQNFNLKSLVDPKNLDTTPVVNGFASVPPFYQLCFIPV

[35] = target: T7, Cytochrome P450 2D6 (Homo sapiens, UniProt P10635); assay: Inhibition of CYP2D6 in human liver microsomes measured after concurrent incubation; type: ADME; outline: as §3
T7 sequence (P10635 whole entry): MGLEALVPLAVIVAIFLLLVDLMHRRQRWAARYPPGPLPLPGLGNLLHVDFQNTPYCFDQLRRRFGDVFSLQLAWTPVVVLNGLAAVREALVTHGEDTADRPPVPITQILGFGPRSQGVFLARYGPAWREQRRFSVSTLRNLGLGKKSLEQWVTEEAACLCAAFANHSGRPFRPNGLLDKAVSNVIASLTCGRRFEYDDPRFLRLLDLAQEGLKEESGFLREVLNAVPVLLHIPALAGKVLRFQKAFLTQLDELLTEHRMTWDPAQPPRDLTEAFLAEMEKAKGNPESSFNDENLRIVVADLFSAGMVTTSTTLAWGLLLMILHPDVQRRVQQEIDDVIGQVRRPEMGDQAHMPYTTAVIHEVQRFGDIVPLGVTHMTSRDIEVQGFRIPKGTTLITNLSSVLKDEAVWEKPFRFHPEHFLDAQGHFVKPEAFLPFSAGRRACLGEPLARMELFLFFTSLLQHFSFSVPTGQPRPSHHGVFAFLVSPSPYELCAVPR

[36] = target: T3, Cytochrome P450 2C8; assay: Inhibition of CYP2C8 in human liver microsomes measured after compound pre-incubation; type: ADME; outline: as §3
[37] = Drug excretion in cynomolgus monkey bile assessed as parent compound administered as single oral dose; type: ADME, Macaca fascicularis; details: read-out: Drug excretion; outline: as §2
[38] = target: T6, Cytochrome P450 2C9; assay: Inhibition of CYP2C9 in human liver microsomes measured after concurrent incubation; type: ADME; outline: as §3
[39] = Cmax in fed Sprague-Dawley rat at 30 mg/kg, po; type: ADME, organism-based; parameters: dose 30 mg/kg, route oral; details: in vivo; outline: as §1
[40] = target: T7, Cytochrome P450 2D6; assay: Inhibition of CYP2D6 in human liver microsomes measured after compound pre-incubation; type: ADME; outline: as §3

IC50 [1]: 0.02 µM
EC50 [2]: 0.02 µM
SMILES: Cc1cc2c(-c3ccc[nH]c3=O)c(C(=O)O)n(Cc3cc4ccc(F)cc4nc3Cl)c2cc1F

SMILES: Cc1cc2c(-c3ccc[nH]c3=O)c(C(=O)O)n(Cc3cc4ccccc4nc3Cl)c2cc1F
AUC [3]: 9 µM·h
Cmax [4]: 0.9 µM
Stability [5]: Stable
AUC [6]: 1040 µM·h
inhibition at 2 µM [7]: 6%
AUC [8]: 375 µM·h
IC50 [9]: > 50 µM
IC50 [10]: > 50 µM
Cmax [11]: 2 µM
Activity [12]: Non-toxic
Stability [13]: Stable
AUC [14]: 176 µM·h
Activity [15]: Non-toxic
AUC [16]: 1090 µM·h
Cmax [17]: 32 µM
IC50 [18]: 21 µM
IC50 [19]: > 50 µM
Activity [20]: Non-toxic
Cmax [21]: 66 µM
AUC [22]: 15 µM·h
AUC [23]: 17 µM·h
Activity [24]: Toxic
Activity [25]: Non-toxic
Cmax [26]: 65 µM
Cmax [27]: 1.3 µM
IC50 [1]: 0.013 µM
IC50 [28]: > 50 µM
IC50 [29]: > 50 µM
IC50 [30]: > 50 µM
IC50 [31]: > 50 µM
IC50 [32]: > 50 µM
Activity [33]: Non-toxic
IC50 [34]: > 50 µM
IC50 [35]: > 50 µM
IC50 [36]: 30 µM
dose excreted [37]: 81%
IC50 [38]: > 50 µM
Cmax [39]: 21 µM
EC50 [2]: 0.003 µM
IC50 [40]: > 50 µM

IC50 [1]: 0.006 µM
EC50 [2]: 0.01 µM
SMILES: COc1ccc2cc(Cn3c(C(=O)O)c(-c4ccc[nH]c4=O)c4cc(C)c(F)cc43)c(Cl)nc2c1
